ChEMBL document CHEMBL1128540, “Synthesis and quantitative structure-activity relationships of dequalinium analogues as K+ channel blockers: investigation into the role of the substituent at position 4 of the quinoline ring” (J Med Chem, 1995)

Assays:
[1] = target: Small conductance calcium-activated potassium channel (Rattus norvegicus, UniProt P70604+P70606+P70605); test: The SKCa-blocking action was assessed by its ability to inhibit the after hyperpolarization (AHP) in cultured rat sympathetic neurones; type: functional, cell-based; conditions: sympathetic neuron
Summary of the method: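 SKCa block was read as inhibition of the after-hyperpolarization following action potentials in cultured rat sympathetic neurones. Each compound was tested at two to four concentrations on at least three cells, and IC50 was taken for 50% AHP inhibition. Concentrations above 10–30 μM were generally avoided. Dequalinium was included as reference in each series.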

[2] = Equieffective molar ratio(EMR) to that of the dequalinium, causing 50% inhibition of AHP(action potential).; type: functional
Summary of the method: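 AHP inhibition in cultured rat sympathetic neurones. Each compound was tested at two to four concentrations on at least three cells, with dequalinium run as reference in the same series (one to three compounds per series). EMR is the ratio of test compound to dequalinium concentration giving 50% AHP inhibition within the same experiment. Test concentrations above 10–30 μM were generally avoided.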

| SMILES | IC50 [1] [µM] | EMR [2] |
| --- | --- | --- |
| COc1cc2c3cc1Oc1cc(ccc1O)C[C@@H]1c4c(cc(OC)c(O)c4Oc4ccc(cc4)C[C@@H]3N(C)CC2)CC[N+]1(C)C.[Cl-] | 7.5 | – |
| CC(=O)Nc1cc[n+](CCCCCCCCCC[n+]2ccc(NC(C)=O)c3ccccc32)c2ccccc12 | 4.5 | 5.5 |
| c1ccc(CNc2cc[n+](CCCCCCCCCC[n+]3ccc(NCc4ccccc4)c4ccccc43)c3ccccc23)cc1 | 0.52 | 0.7 |
| c1ccc(Oc2cc[n+](CCCCCCCCCC[n+]3ccc(Oc4ccccc4)c4ccccc43)c3ccccc23)cc1 | 2.7 | 6.5 |
| c1ccc2c(c1)ccc[n+]2CCCCCCCCCC[n+]1cccc2ccccc21 | 21 | 15 |
| Cc1cc(N)c2ccccc2[n+]1CCCCCCCCCC[n+]1c(C)cc(N)c2ccccc21.[Cl-].[Cl-] [DEQUALINIUM CHLORIDE] | 0.74 | 1 |
| CC(=O)O[C@H]1C[C@@H]2CC[C@@H]3[C@H](CC[C@@]4(C)[C@H]3C[C@H]([N+]3(C)CCCCC3)[C@@H]4OC(C)=O)[C@@]2(C)C[C@@H]1[N+]1(C)CCCCC1.[Br-].[Br-] [PANCURONIUM BROMIDE] | 6.8 | – |
| CN(C)c1cc[n+](CCCCCCCCCC[n+]2ccc(N(C)C)c3ccccc32)c2ccccc12 | 1.4 | 1.4 |
| Nc1c2c([n+](CCCCCCCCCC[n+]3c4c(c(N)c5ccccc53)CCCC4)c3ccccc13)CCCC2 | 1 | 0.9 |
| CN(c1ccccc1)c1cc[n+](CCCCCCCCCC[n+]2ccc(N(C)c3ccccc3)c3ccccc32)c2ccccc12 | 1.4 | 1.7 |
| Nc1ccc2c(NCc3ccccc3)cc[n+](CCCCCCCCCC[n+]3ccc(NCc4ccccc4)c4ccc(N)cc43)c2c1 | 0.5 | 0.9 |

Continued, in another order:

| IC50 [1] [µM] | SMILES | EMR [2] |
| --- | --- | --- |
| 1.4 | Nc1cc[n+](CCCCCCCCCC[n+]2ccc(N)c3ccccc32)c2ccccc12 | 1.3 |
| 14.5 | Cc1cc[n+](CCCCCCCCCC[n+]2ccc(C)c3ccccc32)c2ccccc12 | 26 |
| > 10 | [O-]c1cc[n+](CCCCCCCCCC[n+]2ccc([O-])c3ccccc32)c2ccccc12 | > 10 |
| 0.6 | COc1cc(OC)c(CNc2cc[n+](CCCCCCCCCC[n+]3ccc(NCc4c(OC)cc(OC)cc4OC)c4ccccc43)c3ccccc23)c(OC)c1 | 1 |
| 2.4 | c1ccc(Nc2cc[n+](CCCCCCCCCC[n+]3ccc(Nc4ccccc4)c4ccccc43)c3ccccc23)cc1 | 3.4 |
